Drawing on ChEMBL document CHEMBL1152292, “Biarylpyrazolyl oxadiazole as potent, selective, orally bioavailable cannabinoid-1 receptor antagonists for the treatment of obesity” (J Med Chem, 2008), this text covers Activity, IC50 and Ratio IC50 for 3 molecules.

The subject of one experiment is Mus musculus. In words: Reduction in body weight in diet-induced obese C57BL/6J mouse model at 10 mg/kg, po after 14 days. The class given is functional. The arrangement: scale not given: the % may be the effect or the level left. Put shortly:
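Male C57BL/6J DIO mice over 38 g, singly housed on a 12 h/12 h light/dark cycle with free access to food and water, habituated at least 7 days, tested during the light period. Compound dissolved fresh daily in deionized water with 10% DMSO, given orally at 10 mL/kg daily for 14 days. Vehicle controls n=5, treated groups n=6. Body weight recorded daily.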

The target of a further experiment is Cannabinoid receptor 2 (Homo sapiens, UniProt P34972). In words: Displacement of [3H]WIN-55212-2 from human CB2 receptor expressed in CHOK1 cells by liquid scintillation spectrometry. The class given is cell-based, CHO-K1. Put shortly:
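Membranes from CHO K-1 cells transfected with human CB2, prepared as for cerebellum. About 10 µg membrane incubated with radioligand and varied test concentrations in TME buffer plus 0.5% fatty-acid-free BSA, 1 h at 30 °C. Filtered through PEI-soaked GF/B filters. Nonspecific binding defined with 1 µM WIN55,212-2. IC50 by nonlinear regression, triplicates, three independent experiments.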

Experiment [1] is described as follows: Selectivity ratio of IC50 for human CB2 receptor to IC50 for Sprague-Dawley rat CB1 receptor. The method in brief:
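Ratio of CB2 IC50 to CB1 IC50. Both come from radioligand competition on membranes incubated 1 h at 30 °C in TME/0.5% BSA: rat cerebellar membranes for CB1, human CB2-transfected CHO K-1 membranes for CB2. IC50 by nonlinear regression from three independent triplicate experiments.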

For another experiment, the target named is Cannabinoid receptor 1 (Rattus norvegicus, UniProt P20272). In words: Displacement of [3H]CP-55940 from CB1 receptor in Sprague-Dawley rat cerebellum by liquid scintillation spectrometry. Put shortly: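 Cerebella from male rats (200-300 g) homogenized in TME buffer (50 mM Tris-HCl, 1 mM EDTA, 3 mM MgCl2, pH 7.4), centrifuged 48000g 30 min at 4 °C. About 10 µg membrane incubated with radioligand and varied test concentrations in TME plus 0.5% fatty-acid-free BSA, 1 h at 30 °C. Filtered through PEI-soaked GF/B filters. […] IC50 by nonlinear regression, triplicates, three independent experiments.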
Cannabinoid receptor 1, sequence (P20272 whole entry): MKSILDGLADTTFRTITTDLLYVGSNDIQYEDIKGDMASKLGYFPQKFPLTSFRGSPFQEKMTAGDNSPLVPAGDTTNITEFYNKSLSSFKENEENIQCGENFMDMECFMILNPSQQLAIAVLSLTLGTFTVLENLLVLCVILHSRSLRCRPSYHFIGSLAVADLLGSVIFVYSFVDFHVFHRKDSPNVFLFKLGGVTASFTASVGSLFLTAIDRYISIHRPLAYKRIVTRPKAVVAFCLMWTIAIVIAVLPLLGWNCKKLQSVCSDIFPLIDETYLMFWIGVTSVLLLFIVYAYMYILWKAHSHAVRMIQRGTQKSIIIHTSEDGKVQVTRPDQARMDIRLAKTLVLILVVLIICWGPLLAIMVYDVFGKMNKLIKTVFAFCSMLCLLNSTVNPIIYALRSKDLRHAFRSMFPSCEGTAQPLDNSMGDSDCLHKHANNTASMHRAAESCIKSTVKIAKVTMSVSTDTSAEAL
In general terms: Displacement assays read how much labelled ligand stays bound in the presence of the test substance.

Cannabinoid receptor 2, sequence (P34972 whole entry): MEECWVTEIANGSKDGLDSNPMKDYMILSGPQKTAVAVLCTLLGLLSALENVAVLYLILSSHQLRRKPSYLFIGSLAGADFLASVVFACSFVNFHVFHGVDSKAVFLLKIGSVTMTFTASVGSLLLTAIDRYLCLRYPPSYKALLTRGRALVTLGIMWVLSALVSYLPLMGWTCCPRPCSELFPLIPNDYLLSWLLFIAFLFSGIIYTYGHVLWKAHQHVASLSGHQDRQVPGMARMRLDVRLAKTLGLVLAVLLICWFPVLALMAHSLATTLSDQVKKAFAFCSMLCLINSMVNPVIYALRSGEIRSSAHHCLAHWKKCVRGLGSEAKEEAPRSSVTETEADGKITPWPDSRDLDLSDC

With `Cc1c(-c2nnc(C3(C(F)(F)F)CC3)o2)nn(-c2ccc(Cl)cc2Cl)c1-c1ccc(Cl)cc1`, the Activity in the experiment on Mus musculus was determined as 22.8%.
With `FC(F)(F)C1(c2nnc(-c3nn(-c4ccc(Cl)cc4Cl)c(-c4ccc(Br)cc4)c3Cn3cncn3)o2)CC1`, the values for the IC50 at Cannabinoid receptor 2 and at Cannabinoid receptor 1 were 948 nM and 0.93 nM, respectively. For the same molecule, the Activity with Mus musculus was found to be 29.3%. The Ratio IC50 in experiment [1] came out at 1020.
Take `FC(F)(F)C1(c2nnc(-c3nn(-c4ccc(Cl)cc4Cl)c(-c4ccc(Cl)cc4)c3Cn3cncn3)o2)CC1`: the IC50 (usually the concentration needed to halve the response being measured) on Cannabinoid receptor 2 worked out at 1750 nM; on Cannabinoid receptor 1, 1.51 nM. The molecule also showed an Activity in the experiment on Mus musculus of 29.5%. The Ratio IC50 in experiment [1] turned out to be 1160.
